Our source for the inhibition values is ChEMBL document CHEMBL4118021, “Studies of TAK1-centered polypharmacology with novel covalent TAK1 inhibitors” (Bioorg Med Chem, 2017).

Structures are written as SMILES.

Assay [1] deals with Serine/threonine-protein kinase 32C (Homo sapiens) (UniProt Q86UX6). The experiment in a line: Inhibition of YANK3 in human SKCO1 cells at 1 uM after 4 hrs using biotin labeled DVKPDNILLDER probe by mass-spectrometric analysis relative to control. Type of assay: cell-based. The essentials:
(§1)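 Live SK-CO-1 cells exposed to compound at 1 μM or DMSO for 4 h (KiNativ). Lysates then labeled with lysine-reactive ATP/ADP-biotin probe, and probe-labeled kinase peptides quantified by mass spectrometry. Percent inhibition of probe-dependent recovery calculated relative to DMSO-treated cells.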

In assay [2] the target is Aurora kinase A (Homo sapiens) (UniProt O14965). The assay can be described thus: Inhibition of AurA in human SKCO1 cells at 1 uM after 4 hrs using biotin labeled DIKPENLLLGSAGELK probe by mass-spectrometric analysis relative to control.
Chain of Aurora kinase A (Homo sapiens) (O14965 whole entry, looked up, the tested form may be a part): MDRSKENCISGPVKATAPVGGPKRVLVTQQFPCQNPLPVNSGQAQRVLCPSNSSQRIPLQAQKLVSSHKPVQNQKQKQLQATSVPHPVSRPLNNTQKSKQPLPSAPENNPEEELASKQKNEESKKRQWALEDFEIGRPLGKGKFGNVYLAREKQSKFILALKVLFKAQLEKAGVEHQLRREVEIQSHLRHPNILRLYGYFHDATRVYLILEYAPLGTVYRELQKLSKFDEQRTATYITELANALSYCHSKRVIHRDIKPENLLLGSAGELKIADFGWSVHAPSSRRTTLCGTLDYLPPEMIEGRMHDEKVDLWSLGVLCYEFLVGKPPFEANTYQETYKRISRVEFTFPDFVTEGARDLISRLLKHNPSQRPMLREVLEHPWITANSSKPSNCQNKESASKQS
Assay [3] addresses Serine/threonine-protein kinase MARK2 (Homo sapiens) (UniProt Q7KZI7). The experiment in a line: Inhibition of MARK2 in human SKCO1 cells at 1 uM after 4 hrs using biotin labeled DLKAENLLLDADMNIK probe by mass-spectrometric analysis relative to control. It is filed as cell-based.
Assay [4] has as its target Mitogen-activated protein kinase kinase kinase 20 (Homo sapiens) (UniProt Q9NYL2). The experiment in a line: Inhibition of ZAK in human SKCO1 cells at 1 uM after 4 hrs using biotin labeled WISQDKEVAVKK probe by mass-spectrometric analysis relative to control. Type of assay: cell-based. The essentials:
as §1

Assay [5] deals with Cyclin-dependent kinase 11B (Homo sapiens) (UniProt P21127). The assay can be described thus: Inhibition of PITSLRE in human SKCO1 cells at 1 uM after 4 hrs using biotin labeled DLKTSNLLLSHAGILK probe by mass-spectrometric analysis relative to control. Type of assay: cell-based. The essentials:
as §1

Assay [6] concerns the target Tyrosine-protein kinase CSK (Homo sapiens) (UniProt P41240). The experiment in a line: Inhibition of CSK in human SKCO1 cells at 1 uM after 4 hrs using biotin labeled VSDFGLTKEASSTQDTGKLPVK probe by mass-spectrometric analysis relative to control. It is filed as cell-based.
In assay [7] the target is Aurora kinase A (Homo sapiens) (UniProt O14965). The experiment in a line: Inhibition of AurA in human SKCO1 cells at 1 uM after 4 hrs using biotin labeled GKFGNVYLAR probe by mass-spectrometric analysis relative to control. The conditions noted are these: pooled result: one value given for 3 cell lines, strains, targets or settings.
Assay [8] concerns the target Ribosomal protein S6 kinase alpha-4 (Homo sapiens) (UniProt O75676). The experiment in a line: Inhibition of MSK2 domain1 in human SKCO1 cells at 1 uM after 4 hrs using biotin labeled DLKLENVLLDSEGHIVLTDFGLSK probe by mass-spectrometric analysis relative to control. It is filed as cell-based.
Assay [9] concerns the target T1, Serine/threonine-protein kinase Chk1 (Homo sapiens) (UniProt O14757).
T1 sequence (whole entry): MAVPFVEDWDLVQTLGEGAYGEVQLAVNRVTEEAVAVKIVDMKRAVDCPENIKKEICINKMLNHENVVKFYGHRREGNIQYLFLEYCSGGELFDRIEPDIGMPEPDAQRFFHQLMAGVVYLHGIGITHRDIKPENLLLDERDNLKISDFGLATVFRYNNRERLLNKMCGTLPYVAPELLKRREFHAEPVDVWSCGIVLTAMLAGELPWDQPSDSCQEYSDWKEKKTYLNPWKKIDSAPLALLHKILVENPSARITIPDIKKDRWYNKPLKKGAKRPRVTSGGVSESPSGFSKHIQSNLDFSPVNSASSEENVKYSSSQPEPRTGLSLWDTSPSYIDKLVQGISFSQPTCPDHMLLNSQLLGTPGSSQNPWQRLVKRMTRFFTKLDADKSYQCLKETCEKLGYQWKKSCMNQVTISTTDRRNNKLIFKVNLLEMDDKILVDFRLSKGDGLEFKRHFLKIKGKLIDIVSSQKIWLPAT
The experiment in a line: Inhibition of CHK1 in human SKCO1 cells at 1 uM after 4 hrs using biotin labeled DIKPENLLLDER probe by mass-spectrometric analysis relative to control. Type of assay: cell-based.

Assay [10] addresses Glycogen synthase kinase-3 beta (Homo sapiens) (UniProt P49841). The experiment in a line: Inhibition of GSK3B in human SKCO1 cells at 1 uM after 4 hrs using biotin labeled DIKPQNLLLDPDTAVLK probe by mass-spectrometric analysis relative to control. It is filed as cell-based.
In assay [11] the target is T2, Mixed lineage kinase domain-like protein (Homo sapiens) (UniProt Q8NB16).
T2 sequence (whole entry): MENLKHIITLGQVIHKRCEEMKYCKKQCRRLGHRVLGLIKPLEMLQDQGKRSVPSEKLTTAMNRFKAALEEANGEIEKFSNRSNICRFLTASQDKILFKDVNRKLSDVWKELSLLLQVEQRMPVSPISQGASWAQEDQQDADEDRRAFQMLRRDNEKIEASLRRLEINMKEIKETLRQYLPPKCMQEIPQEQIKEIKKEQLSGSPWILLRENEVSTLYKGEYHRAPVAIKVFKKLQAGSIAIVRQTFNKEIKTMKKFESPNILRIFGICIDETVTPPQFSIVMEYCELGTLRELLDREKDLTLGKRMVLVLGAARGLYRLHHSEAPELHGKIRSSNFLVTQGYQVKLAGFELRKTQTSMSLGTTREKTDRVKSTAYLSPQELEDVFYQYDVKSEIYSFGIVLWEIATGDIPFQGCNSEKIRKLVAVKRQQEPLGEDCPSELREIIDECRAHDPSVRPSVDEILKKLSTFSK
The assay can be described thus: Inhibition of MLKL in human SKCO1 cells at 1 uM after 4 hrs using biotin labeled APVAIKVFK probe by mass-spectrometric analysis relative to control. Type of assay: cell-based.

In assay [12] the target is T3, Dual specificity mitogen-activated protein kinase kinase 7 (Homo sapiens) (UniProt O14733).
T3 sequence (whole entry): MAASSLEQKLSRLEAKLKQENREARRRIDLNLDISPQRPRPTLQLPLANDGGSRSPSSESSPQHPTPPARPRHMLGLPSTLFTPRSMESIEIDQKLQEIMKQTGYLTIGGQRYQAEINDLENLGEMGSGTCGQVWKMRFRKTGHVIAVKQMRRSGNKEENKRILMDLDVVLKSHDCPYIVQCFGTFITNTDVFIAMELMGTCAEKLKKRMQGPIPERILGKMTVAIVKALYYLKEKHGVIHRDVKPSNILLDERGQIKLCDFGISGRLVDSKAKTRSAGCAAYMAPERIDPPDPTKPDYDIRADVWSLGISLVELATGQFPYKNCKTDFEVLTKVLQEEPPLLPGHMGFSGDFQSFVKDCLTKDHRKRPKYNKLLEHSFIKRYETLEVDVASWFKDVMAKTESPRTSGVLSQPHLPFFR
The experiment in a line: Inhibition of MAP2K7 in human SKCO1 cells at 1 uM after 4 hrs using biotin labeled DVKPSNILLDER probe by mass-spectrometric analysis relative to control. Type of assay: cell-based.

Chain of Cyclin-dependent kinase 11B (Homo sapiens) (P21127 whole entry): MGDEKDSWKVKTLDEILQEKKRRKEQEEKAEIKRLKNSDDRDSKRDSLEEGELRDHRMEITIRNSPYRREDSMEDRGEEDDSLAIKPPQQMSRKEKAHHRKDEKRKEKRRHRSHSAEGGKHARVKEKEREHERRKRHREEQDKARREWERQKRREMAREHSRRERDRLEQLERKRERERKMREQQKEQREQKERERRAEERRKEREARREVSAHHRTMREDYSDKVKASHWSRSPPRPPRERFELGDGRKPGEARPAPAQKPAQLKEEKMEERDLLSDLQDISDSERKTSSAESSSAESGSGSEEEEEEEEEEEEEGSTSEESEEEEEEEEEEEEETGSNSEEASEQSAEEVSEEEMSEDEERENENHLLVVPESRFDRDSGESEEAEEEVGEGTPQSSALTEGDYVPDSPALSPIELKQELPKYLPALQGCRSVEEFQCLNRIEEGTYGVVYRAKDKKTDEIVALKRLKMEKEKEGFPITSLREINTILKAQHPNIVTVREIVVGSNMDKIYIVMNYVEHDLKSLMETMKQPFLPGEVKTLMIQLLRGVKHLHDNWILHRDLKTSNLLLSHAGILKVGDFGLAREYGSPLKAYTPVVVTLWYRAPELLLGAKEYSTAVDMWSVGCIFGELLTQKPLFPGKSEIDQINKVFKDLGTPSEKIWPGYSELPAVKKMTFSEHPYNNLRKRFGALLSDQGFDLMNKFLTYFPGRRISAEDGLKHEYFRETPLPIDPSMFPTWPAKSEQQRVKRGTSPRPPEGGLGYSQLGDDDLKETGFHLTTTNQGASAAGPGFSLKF
Chain of Tyrosine-protein kinase CSK (Homo sapiens) (P41240 2-450 limits assumed): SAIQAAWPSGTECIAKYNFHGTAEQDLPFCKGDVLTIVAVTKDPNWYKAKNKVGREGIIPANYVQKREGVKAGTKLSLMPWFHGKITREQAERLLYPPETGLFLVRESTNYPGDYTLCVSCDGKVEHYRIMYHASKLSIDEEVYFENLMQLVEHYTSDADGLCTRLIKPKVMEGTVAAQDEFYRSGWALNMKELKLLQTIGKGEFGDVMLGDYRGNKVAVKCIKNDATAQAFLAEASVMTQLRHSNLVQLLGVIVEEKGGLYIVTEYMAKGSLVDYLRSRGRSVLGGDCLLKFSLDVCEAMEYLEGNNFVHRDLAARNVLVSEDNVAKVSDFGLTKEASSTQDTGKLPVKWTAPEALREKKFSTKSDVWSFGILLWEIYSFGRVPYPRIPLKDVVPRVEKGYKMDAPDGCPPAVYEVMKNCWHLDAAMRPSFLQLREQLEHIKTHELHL
Chain of Glycogen synthase kinase-3 beta (Homo sapiens) (P49841 whole entry, looked up, the tested form may be a part): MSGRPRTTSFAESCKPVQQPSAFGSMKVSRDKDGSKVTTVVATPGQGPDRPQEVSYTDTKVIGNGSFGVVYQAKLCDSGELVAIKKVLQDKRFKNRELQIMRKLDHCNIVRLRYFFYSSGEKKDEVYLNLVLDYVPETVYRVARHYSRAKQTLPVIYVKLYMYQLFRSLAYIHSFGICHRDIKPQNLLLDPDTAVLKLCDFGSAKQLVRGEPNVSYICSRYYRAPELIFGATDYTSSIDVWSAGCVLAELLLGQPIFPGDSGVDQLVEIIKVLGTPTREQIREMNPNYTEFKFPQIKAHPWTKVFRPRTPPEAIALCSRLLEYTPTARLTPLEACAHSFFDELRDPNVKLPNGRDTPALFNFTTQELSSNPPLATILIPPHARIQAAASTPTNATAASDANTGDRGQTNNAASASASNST
Chain of Serine/threonine-protein kinase MARK2 (Homo sapiens) (Q7KZI7 whole entry): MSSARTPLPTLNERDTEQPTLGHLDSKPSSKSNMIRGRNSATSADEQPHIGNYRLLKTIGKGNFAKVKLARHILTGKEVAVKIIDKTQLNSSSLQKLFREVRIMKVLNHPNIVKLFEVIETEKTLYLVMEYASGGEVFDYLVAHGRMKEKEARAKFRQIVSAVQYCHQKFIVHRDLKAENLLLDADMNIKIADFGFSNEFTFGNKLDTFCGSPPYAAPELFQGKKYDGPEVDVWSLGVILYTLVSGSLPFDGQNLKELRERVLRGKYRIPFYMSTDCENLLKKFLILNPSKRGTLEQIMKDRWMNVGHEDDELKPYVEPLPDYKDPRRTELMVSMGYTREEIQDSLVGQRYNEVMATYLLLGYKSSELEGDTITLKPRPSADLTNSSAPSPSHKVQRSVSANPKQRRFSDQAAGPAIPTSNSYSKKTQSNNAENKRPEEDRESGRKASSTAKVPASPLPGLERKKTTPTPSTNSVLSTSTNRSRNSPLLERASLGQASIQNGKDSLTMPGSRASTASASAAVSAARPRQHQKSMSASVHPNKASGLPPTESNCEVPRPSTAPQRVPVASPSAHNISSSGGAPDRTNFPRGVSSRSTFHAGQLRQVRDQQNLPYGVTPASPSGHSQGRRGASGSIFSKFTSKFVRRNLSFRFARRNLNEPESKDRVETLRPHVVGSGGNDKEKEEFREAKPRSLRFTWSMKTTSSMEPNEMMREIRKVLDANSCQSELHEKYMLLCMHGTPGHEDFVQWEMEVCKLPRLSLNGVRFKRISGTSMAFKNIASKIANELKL
Chain of Serine/threonine-protein kinase 32C (Homo sapiens) (Q86UX6 whole entry): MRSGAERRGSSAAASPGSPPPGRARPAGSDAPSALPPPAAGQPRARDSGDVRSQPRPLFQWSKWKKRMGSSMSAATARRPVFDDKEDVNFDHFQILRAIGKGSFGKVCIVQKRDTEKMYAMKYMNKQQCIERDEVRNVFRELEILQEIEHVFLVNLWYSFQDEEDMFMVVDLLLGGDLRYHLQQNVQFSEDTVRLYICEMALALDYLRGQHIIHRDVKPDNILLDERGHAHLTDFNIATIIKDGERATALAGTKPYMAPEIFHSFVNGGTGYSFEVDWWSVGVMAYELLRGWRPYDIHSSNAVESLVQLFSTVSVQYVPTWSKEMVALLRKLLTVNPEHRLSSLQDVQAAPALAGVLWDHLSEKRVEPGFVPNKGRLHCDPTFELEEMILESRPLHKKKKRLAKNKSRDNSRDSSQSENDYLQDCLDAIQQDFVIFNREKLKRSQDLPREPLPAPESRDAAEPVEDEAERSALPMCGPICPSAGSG
Chain of Mitogen-activated protein kinase kinase kinase 20 (Homo sapiens) (Q9NYL2 2-800 limits assumed): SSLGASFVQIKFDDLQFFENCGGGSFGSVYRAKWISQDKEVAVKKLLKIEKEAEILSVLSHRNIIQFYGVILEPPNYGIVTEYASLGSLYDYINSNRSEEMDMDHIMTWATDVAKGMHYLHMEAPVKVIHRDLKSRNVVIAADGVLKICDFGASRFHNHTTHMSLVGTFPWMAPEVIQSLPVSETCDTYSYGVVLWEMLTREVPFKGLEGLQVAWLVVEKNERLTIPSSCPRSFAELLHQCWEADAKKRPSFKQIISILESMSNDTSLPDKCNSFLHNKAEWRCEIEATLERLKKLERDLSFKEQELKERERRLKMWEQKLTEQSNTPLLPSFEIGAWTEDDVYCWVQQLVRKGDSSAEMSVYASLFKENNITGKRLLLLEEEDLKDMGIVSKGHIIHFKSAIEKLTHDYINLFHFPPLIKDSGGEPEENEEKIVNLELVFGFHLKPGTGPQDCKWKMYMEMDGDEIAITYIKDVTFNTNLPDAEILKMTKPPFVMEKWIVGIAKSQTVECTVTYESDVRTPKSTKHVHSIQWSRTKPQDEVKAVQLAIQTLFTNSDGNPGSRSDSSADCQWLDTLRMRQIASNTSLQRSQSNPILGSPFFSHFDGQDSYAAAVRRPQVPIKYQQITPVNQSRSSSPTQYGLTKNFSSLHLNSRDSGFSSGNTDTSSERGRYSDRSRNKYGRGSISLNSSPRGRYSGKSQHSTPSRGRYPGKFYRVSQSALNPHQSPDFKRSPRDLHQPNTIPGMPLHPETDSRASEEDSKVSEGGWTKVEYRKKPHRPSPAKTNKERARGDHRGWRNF
Chain of Ribosomal protein S6 kinase alpha-4 (Homo sapiens) (O75676 whole entry, looked up, the tested form may be a part): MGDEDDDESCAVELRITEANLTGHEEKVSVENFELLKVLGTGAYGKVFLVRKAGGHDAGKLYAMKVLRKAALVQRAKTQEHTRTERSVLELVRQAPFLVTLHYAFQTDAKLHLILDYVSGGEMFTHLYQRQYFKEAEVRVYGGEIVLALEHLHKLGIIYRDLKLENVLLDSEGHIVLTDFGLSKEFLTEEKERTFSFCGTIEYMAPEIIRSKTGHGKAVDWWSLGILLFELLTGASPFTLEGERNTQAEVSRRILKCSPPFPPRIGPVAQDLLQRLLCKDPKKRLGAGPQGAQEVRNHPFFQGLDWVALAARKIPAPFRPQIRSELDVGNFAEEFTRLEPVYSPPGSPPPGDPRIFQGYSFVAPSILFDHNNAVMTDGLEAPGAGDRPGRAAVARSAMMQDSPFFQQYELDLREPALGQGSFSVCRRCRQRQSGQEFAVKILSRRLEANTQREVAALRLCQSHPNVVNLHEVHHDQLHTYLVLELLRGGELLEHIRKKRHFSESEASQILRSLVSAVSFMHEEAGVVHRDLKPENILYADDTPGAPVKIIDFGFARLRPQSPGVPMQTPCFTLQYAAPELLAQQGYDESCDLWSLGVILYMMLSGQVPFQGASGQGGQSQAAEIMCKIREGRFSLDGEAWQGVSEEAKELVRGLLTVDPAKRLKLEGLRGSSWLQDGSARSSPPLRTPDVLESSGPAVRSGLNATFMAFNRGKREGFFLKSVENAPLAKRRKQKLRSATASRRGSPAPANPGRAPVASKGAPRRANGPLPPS

What is called inhibition is the change of the read-out against control, counted positive when it falls. As for `C=CC(=O)Nc1ccccc1Oc1nc(Nc2cnn(CCOC)c2)ncc1Cl`, the inhibition in [1] is 9.3%; in assay [2] it was 48.4%; in assay [3], -8.4%; in [4], -9.2%; in [5], -0.8%; in assay [6], 5.2%. The inhibition in assay [7] is 57.9%; in [8], 10.4%; in assay [9], 48.8%; in [10], 17%; in assay [11] it was 53.7%; in assay [12], 12.3%.

For the molecule `C=CC(=O)Nc1ccccc1Nc1nc(Nc2ccc(N3CCN(C)CC3)cc2)ncc1Cl`, the inhibition in [1] was -0.3%; in [2] it was 89.1%; in [3], -7.2%; in assay [4] it was 26%; in assay [5], -5.5%; in [6] it was -0.8%. Besides, the inhibition in assay [7] was 95.1%; in [8], 24.5%; in assay [9], 53.8%; in assay [10], -6.6%; in assay [11] it was 52.3%; in assay [12], 13.7%.

As to `COc1cc(O)c2c(c1)/C=C/C[C@H](O)[C@H](O)C(=O)/C=C\C[C@H](C)OC2=O`, the inhibition in assay [1] was -1.6%; in assay [2] it was 56.3%; in assay [3] it was 3.6%; in [4] it was 87.5%; in assay [5] it was -1.4%; in [6], -1.8%. In addition, the inhibition came out at 55.7% in assay [7]; 39.8% in assay [8]; 40.2% in assay [9]; 3% in [10]; 56.6% in assay [11]; 18.6% in assay [12].
